{"data": "Assay results from different studies", "target": "Death-associated protein kinase 2 (DAPK2, Homo sapiens, UniProt Q9UIK4)", "note": "Compare with care: the assays were run in different laboratories."}
{"SMILES": "COc1ccc2c(c1)O[C@@H](c1ccc(OC)c(OC)c1)C[C@H]2NC(=O)C1(c2ccc3c(c2)OC(F)(F)O3)CC1", "test": "cell-free assay, competition with immobilised ligand", "setting": "1 µM", "endpoint": "remaining binding", "result": "98%"}
{"SMILES": "CN1CC(Oc2cnc(C#N)cc2-c2ccn3nc(NC(=O)C4CC4)cc3c2)C1", "test": "enzyme activity, inhibitor", "setting": "1 µM", "endpoint": "inhibition", "result": "0%"}
{"SMILES": "Cc1ccc(NC(=O)c2ccc(C)c(C(F)(F)F)c2)cc1C#Cc1nn(C2CCC(O)CC2)c2ncnc(N)c12 (stereo not shown)", "test": "cell-free assay", "setting": "10 µM", "endpoint": "remaining signal", "result": "95%"}
{"SMILES": "Nc1ncnc2occ(-c3ccc(NC(=O)Nc4cc(C(F)(F)F)ccc4F)cc3)c12", "test": "cell-free assay, inhibitor", "setting": "20 µM", "endpoint": "remaining signal", "result": "25%"}
{"SMILES": "CCCS(=O)(=O)Nc1ccc(F)c(C(=O)c2c[nH]c3ncc(-c4ccc(Cl)cc4)cc23)c1F", "test": "enzyme activity, inhibitor", "setting": "1 µM", "endpoint": "inhibition", "result": "< 10%"}
{"SMILES": "Cc1cnc(NC2CCOCC2)nc1-n1cnc(C(=O)NC(CN)c2cc(F)cc(Cl)c2)c1 (stereo not shown)", "test": "enzyme activity, inhibitor, radiometric", "setting": "1 µM", "endpoint": "remaining activity", "result": "108%"}
{"SMILES": "CC(C)(O)[C@H]1CC[C@H](Nc2ccc3ncc(-c4cccc(C(F)(F)F)c4)n3n2)CC1", "test": "enzyme activity, inhibitor", "setting": "1 µM", "endpoint": "remaining activity", "result": "107%"}
{"SMILES": "Cc1ccc(Nc2nccc(N(C)c3ccc4c(C)n(C)nc4c3)n2)cc1S(N)(=O)=O", "test": "enzyme activity, inhibitor", "setting": "10 µM", "endpoint": "inhibition", "result": "-4%"}
{"SMILES": "CS(=O)(=O)NCC[C@H](NC(=O)c1cncc2c1cnn2-c1ccc(F)cc1)c1ccnc(S(C)(=O)=O)c1", "test": "cell-free assay, competition with immobilised ligand", "setting": "1 µM", "endpoint": "remaining binding", "result": "100%"}
{"SMILES": "CNC(=O)c1cc(Oc2ccc(NC(=O)Nc3ccc(Cl)c(C(F)(F)F)c3)cc2)ccn1", "test": "enzyme activity, inhibitor", "setting": "10 µM", "endpoint": "inhibition", "result": "6%"}
{"SMILES": "CN(C)C(=O)Cn1cc(-c2nc([C@@](C)(c3ccc(-c4cnc(N)nc4)cc3)C3CC3)no2)cn1", "test": "cell-free assay, competition with immobilised ligand", "setting": "1 µM", "endpoint": "remaining binding", "result": "100%"}
{"SMILES": "O=C1Nc2ccc(Cl)cc2C1=Cc1cc(Cl)c(O)c(Cl)c1", "test": "cell-free assay", "setting": "0.5 µM", "endpoint": "remaining signal", "result": "135%"}
{"SMILES": "Cc1nc(C2CCN(C(=O)c3ccc(OC(F)(F)F)cc3N)CC2)c2ncc(N3CCN(C)CC3)cc2n1", "test": "cell-free assay, competition with immobilised ligand", "setting": "1 µM", "endpoint": "remaining binding", "result": "100%"}
{"SMILES": "CCN(CC)CCNC(=O)c1c(C)[nH]c(/C=C2\\C(=O)Nc3ccc(F)cc32)c1C", "test": "enzyme activity, inhibitor", "setting": "0.3 µM", "endpoint": "inhibition", "result": "30%"}
{"SMILES": "CC(C)(C)c1nc2c(s1)c1nc(N)ncc1c1ccc(NS(=O)(=O)c3c(F)cccc3F)c(F)c12", "test": "enzyme activity, inhibitor, radiometric", "setting": "1 µM", "endpoint": "remaining activity", "result": "81%"}
{"SMILES": "N[C@H]1CCN(c2nccc(-c3cnn4ncccc34)n2)C1", "test": "binding", "setting": "1 µM", "endpoint": "remaining binding", "result": "98%"}
